Test results from ChEMBL document CHEMBL4020824, “Discovery of Potent and Orally Bioavailable Dihydropyrazole GPR40 Agonists” (J Med Chem, 2018).
The source made the active and inactive calls.

Legend:
[1] = Clearance in Sprague-Dawley rat at 1 mg/kg, iv administered as single dose measured up to 24 hrs post dose by LC-MS/MS analysis; type: ADME, organism-based; conditions: in vivo
[2] = Cmax in C57BL6 mouse at 1 mg/kg, po administered as single dose measured up to 24 hrs post dose by LC-MS/MS analysis; type: ADME, organism-based; set-up: dose 1 mg/kg, route oral; conditions: in vivo
[3] = Volume of distribution at steady state in Beagle dog at 0.5 mg/kg, iv administered as single dose measured up to 24 hrs post dose by LC-MS/MS analysis; type: ADME, organism-based, Canis lupus familiaris; conditions: in vivo, read-out: Vdss
[4] = Clearance in CD1 mouse at 1 mg/kg, iv administered as bolus dose or 1 mg/kg, po administered as single dose measured up to 24 hrs post dose by LC-MS/MS analysis; type: ADME, organism-based; conditions: in vivo
[5] = Volume of distribution at steady state in CD1 mouse at 1 mg/kg, iv via bolus dose or 1 mg/kg, po administered as single dose measured up to 24 hrs post dose by LC-MS/MS analysis; type: ADME, organism-based; conditions: in vivo, read-out: Vdss
[6] = Clearance in cynomolgus monkey at 0.5 mg/kg, iv administered as single dose measured up to 24 hrs post dose by LC-MS/MS analysis; type: ADME, organism-based, Macaca fascicularis; conditions: in vivo
[7] = Half life in human liver microsomes at 1 to 3 uM incubated for 20 mins in presence NADPH measured up to 90 mins by LC/MS/MS analysis; type: ADME, microsome; conditions: liver microsomes
[8] = tested on: Mus musculus; test: Antidiabetic activity in C57BL/6J mouse assessed as glucose lowering effect at 0.1 mg/kg, po administered 1 hr prior to glucose challenge measured after 120 mins by IPGTT; type: functional, organism-based
[9] = species: Homo sapiens; test: Inhibition of FFAR (unknown origin) at <10 uM
Outline: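 Part of a proprietary selectivity counterscreen panel covering GPCRs (including the related free fatty acid receptors), nuclear hormone receptors, transporters, ion channels and hERG. Activity was scored against a 10 µM threshold.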

[10] = Cmax in Sprague-Dawley rat at 3 mg/kg, po administered as single dose measured up to 24 hrs post dose by LC-MS/MS analysis; type: ADME, organism-based; set-up: dose 3 mg/kg, route oral; conditions: in vivo
[11] = tested on: Mus musculus; test: Toxicity in C57BL/6J mouse assessed as induction of hypoglycemia effect at 1 mg/kg, po administered 1 hr prior to glucose challenge measured after 120 mins by IPGTT; type: organism-based; conditions: in vivo, 2 h
[12] = Half life in CD1 mouse at 1 mg/kg, iv administered as bolus dose or 1 mg/kg, po administered as single dose measured up to 24 hrs post dose by LC-MS/MS analysis; type: ADME, organism-based; conditions: in vivo
[13] = tested on: Mus musculus; test: Antidiabetic activity in C57BL/6J mouse assessed as increase in active GLP-1 levels at 3 mg/kg, po administered 1 hr prior to glucose challenge measured after 120 mins in presence of DPP4 inhibitor BMS-538305 during OGTT assay by ELISA; type: functional, organism-based
[14] = biological target: Free fatty acid receptor 1 (Homo sapiens, UniProt O14842); test: Agonist activity at human GPR40 expressed in CHOA12 cells assessed as induction of Ca2+ mobilization by FLIPR assay; type: functional, cell-based
[15] = Half life in Beagle dog at 0.5 mg/kg, iv administered as single dose measured up to 24 hrs post dose by LC-MS/MS analysis; type: ADME, organism-based, Canis lupus familiaris; conditions: in vivo
[16] = Clearance in Beagle dog at 0.5 mg/kg, iv administered as single dose measured up to 24 hrs post dose by LC-MS/MS analysis; type: ADME, organism-based, Canis lupus familiaris; conditions: in vivo
[17] = Tmax in Beagle dog at 1 mg/kg, po administered as single dose measured up to 24 hrs post dose by LC-MS/MS analysis; type: ADME, organism-based, Canis lupus familiaris; conditions: in vivo
[18] = tested on: Mus musculus; test: Antidiabetic activity in C57BL/6J mouse assessed as effect on active GLP-1 levels at 3 mg/kg, po administered 1 hr prior to glucose challenge measured after 120 mins during OGTT assay by ELISA; type: functional, organism-based
[19] = Stability in rat liver microsomes assessed as parent compound remaining at 1 to 3 uM incubated for 20 mins in presence NADPH measured up to 90 mins by LC/MS/MS analysis; type: ADME, microsome; conditions: liver microsomes, read-out: Stability
Outline: (§1)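 Human or rat liver microsomal incubations. The read-outs were % parent remaining, % D-ring dealkylation metabolites, % GSH adducts, and half-life (min). The metabolites followed were CYP450-mediated oxidative de-alkylation products (phenols) and GSH conjugates.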

[20] = biological target: T1, Amine oxidase [flavin-containing] B (Homo sapiens, UniProt P27338); test: Inhibition of MAO-B (unknown origin)
T1 sequence (P27338 whole entry): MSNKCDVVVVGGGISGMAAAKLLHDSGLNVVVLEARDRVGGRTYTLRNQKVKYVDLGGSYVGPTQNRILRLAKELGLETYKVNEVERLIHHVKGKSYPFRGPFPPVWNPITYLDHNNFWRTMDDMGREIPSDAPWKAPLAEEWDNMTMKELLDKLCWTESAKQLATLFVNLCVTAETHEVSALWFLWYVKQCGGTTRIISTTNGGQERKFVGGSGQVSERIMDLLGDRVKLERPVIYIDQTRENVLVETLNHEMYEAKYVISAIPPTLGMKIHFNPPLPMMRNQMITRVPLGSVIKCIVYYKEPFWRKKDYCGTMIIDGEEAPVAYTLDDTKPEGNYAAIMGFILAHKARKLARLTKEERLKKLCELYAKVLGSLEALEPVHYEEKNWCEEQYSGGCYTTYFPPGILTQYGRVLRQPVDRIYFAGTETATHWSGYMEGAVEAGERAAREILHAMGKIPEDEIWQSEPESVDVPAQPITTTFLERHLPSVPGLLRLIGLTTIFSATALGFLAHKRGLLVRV

[21] = Volume of distribution at steady state in cynomolgus monkey at 0.5 mg/kg, iv administered as single dose measured up to 24 hrs post dose by LC-MS/MS analysis; type: ADME, organism-based, Macaca fascicularis; conditions: in vivo, read-out: Vdss
[22] = Stability in human liver microsomes assessed as parent compound remaining at 1 to 3 uM incubated for 20 mins in presence NADPH measured up to 90 mins by LC/MS/MS analysis; type: ADME, microsome; conditions: liver microsomes, read-out: Stability; outline: as §1
[23] = tested on: Mus musculus; test: Antidiabetic activity in C57BL/6J mouse assessed as reduction in plasma glucose excursion at 3 mg/kg, po administered 1 hr prior to glucose challenge measured after 120 mins in presence of DPP4 inhibitor BMS-538305 by OGTT assay; type: functional, organism-based
[24] = Oral bioavailability in Sprague-Dawley rat at 3 mg/kg administered via gavage as single dose measured up to 24 hrs post dose by LC-MS/MS analysis; type: ADME, organism-based; conditions: in vivo
[25] = Oral bioavailability in Beagle dog at 1 mg/kg administered via gavage as single dose measured up to 24 hrs post dose by LC-MS/MS analysis; type: ADME, organism-based, Canis lupus familiaris; conditions: in vivo
[26] = Half life in rat liver microsomes at 1 to 3 uM incubated for 20 mins in presence NADPH measured up to 90 mins by LC/MS/MS analysis; type: ADME, microsome; conditions: liver microsomes
[27] = Oral bioavailability in cynomolgus monkey at 1 mg/kg administered via gavage as single dose measured up to 24 hrs post dose by LC-MS/MS analysis; type: ADME, organism-based, Macaca fascicularis; conditions: in vivo
[28] = Cmax in Beagle dog at 1 mg/kg, po administered as single dose measured up to 24 hrs post dose by LC-MS/MS analysis; type: ADME, organism-based, Canis lupus familiaris; set-up: dose 1 mg/kg, route oral; conditions: in vivo

Free fatty acid receptor 1, sequence (O14842 whole entry): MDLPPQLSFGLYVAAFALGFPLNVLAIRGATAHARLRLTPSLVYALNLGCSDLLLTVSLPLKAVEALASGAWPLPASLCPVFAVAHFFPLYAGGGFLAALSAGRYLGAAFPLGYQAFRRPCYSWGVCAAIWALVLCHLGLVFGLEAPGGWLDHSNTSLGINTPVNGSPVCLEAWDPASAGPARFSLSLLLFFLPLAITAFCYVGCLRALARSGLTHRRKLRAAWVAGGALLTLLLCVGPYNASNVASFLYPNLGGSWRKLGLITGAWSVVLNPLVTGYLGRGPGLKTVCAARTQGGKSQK

## COc1cc(N2CC[C@@H](Oc3ccc(N4N=C(C(F)(F)F)[C@@H](C)[C@@H]4CC(=O)O)cc3)[C@H](C)C2)c(Cl)cn1
[1]
  clearance: 3.4 mL/min/kg
[2]
  Cmax: 6 µM
[3]
  Vd: 0.6 L/kg
[4]
  clearance: 2 mL/min/kg
[5]
  Vd: 0.4 L/kg
[6]
  clearance: 0.7 mL/min/kg
[7]
  half-life: 1.7 h
[8]
  Activity: Active
[9]
  inhibition: inactive
[10]
  Cmax: 3.5 µM
[11]
  Activity: Non-Toxic
[12]
  half-life: 3.1 h
[13]
  Activity: Active
[14]
  EC50: 0.07 µM
[15]
  half-life: 5.2 h
[16]
  clearance: 2.2 mL/min/kg
[17]
  Tmax: 0.8 h
[18]
  Activity: inactive
[19]
  remaining at 20 min, up to 3 µM: 75%
[20]
  IC50: 6 µM
[21]
  Vd: 0.7 L/kg
[22]
  remaining at 20 min, up to 3 µM: 89%
[23]
  Activity: Active
[24]
  bioavailability: 47%
[25]
  bioavailability: 62%
[26]
  half-life: 1.35 h
[27]
  bioavailability: 61%
[28]
  Cmax: 1.2 µM
